# Assay results from ChEMBL document CHEMBL1149436, “New bicyclic cannabinoid receptor-1 (CB1-R) antagonists” (Bioorg Med Chem Lett, 2006).
# pKi: −log10 of the molar value. Calls of active or inactive are those of the source. The calls are words filed in the database; no cut-off is given here.
# Experiments:
# Cannabinoid receptor 2 = Cannabinoid receptor 2 (Homo sapiens, UniProt P34972); test: Binding affinity to human CB2 receptor expressed in CHOK1 cells; format: cell-based, CHO-K1
# Cannabinoid receptor 1 [1] = molecular target: T1, Cannabinoid receptor 1 (Homo sapiens, UniProt P21554); test: biochemical; format: cell-based, HEK293
# T1 sequence (P21554 whole entry): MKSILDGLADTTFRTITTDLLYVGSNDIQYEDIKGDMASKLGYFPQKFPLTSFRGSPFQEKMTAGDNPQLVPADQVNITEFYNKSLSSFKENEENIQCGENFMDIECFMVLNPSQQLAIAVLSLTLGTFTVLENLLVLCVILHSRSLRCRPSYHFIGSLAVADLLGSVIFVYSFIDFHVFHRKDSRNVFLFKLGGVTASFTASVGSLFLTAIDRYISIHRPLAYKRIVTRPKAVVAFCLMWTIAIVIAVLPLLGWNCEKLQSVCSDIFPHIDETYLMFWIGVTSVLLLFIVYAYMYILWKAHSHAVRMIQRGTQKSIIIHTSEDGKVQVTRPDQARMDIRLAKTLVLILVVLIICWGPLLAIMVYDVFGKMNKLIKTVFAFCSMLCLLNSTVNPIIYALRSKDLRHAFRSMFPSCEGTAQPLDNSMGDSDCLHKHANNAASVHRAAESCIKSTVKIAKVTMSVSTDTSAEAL
# Cannabinoid receptor 1 [2] = molecular target: T1, Cannabinoid receptor 1; test: Functional activity at human CB1 receptor transfected in CHOK1 cells by [35SGTP]gammaS assay; format: cell-based, CHO-K1
# Mus musculus = test: Ability to reverse CP-55940-stimulated responses in mice at 1 mg/kg, sc; format: functional, organism-based; design: dose 1 mg/kg
# Summary of the method: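 Mouse challenge assay from the 'tetrad': reversal of CP-55940-stimulated analgesia and hypothermia, test agent given sc.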
# Rattus norvegicus [3] = test: Anorectic activity assessed in a fasting-induced re-feeding model in Sprague-Dawley rat at 10 mg/kg, po relative to control; format: functional
# Summary of the method: (§1)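 Male CD rats fasted overnight, dosed orally the next morning with suspension in 0.5% methylcellulose. Food returned 0.5 h after dosing; cumulative intake measured 1.5 h later, expressed as % change versus vehicle-treated controls.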
# [4] = Plasma clearance in Sprague-Dawley rat at 1 mg/kg, iv; format: ADME, organism-based; design: dose 1 mg/kg, route intravenous
# Summary of the method: (§2)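 Male Sprague-Dawley rats, 1 mg/kg iv via jugular vein cannula, amorphous solid in 20% EtOH/80% CD or Transcutol P/CD depending on compound. Plasma levels by LC-MS/MS after protein precipitation.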
# [5] = Bioavailability in Sprague-Dawley rat at 1 mg/kg, iv; format: ADME, organism-based; conditions: in vivo
# Summary of the method: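 Male Sprague-Dawley rats: iv dosing 1 mg/kg via jugular cannula (20% EtOH/80% CD or Transcutol P/CD); oral dosing of crystalline solid in 0.5% methylcellulose. Plasma by LC-MS/MS after protein precipitation.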
# Rattus norvegicus [6] = test: Anorectic activity assessed in a fasting-induced re-feeding model in Sprague-Dawley rat at 1 mg/kg, po relative to control; format: functional; summary of the method: as §1
# [7] = Volume of distribution in Beagle dog at 0.5 mg/kg, iv; format: ADME, organism-based, Canis lupus familiaris; design: dose 0.5 mg/kg, route intravenous; conditions: in vivo, read-out: Vdss
# Summary of the method: (§3)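 Male beagle dogs, 0.5 mg/kg iv. Vehicle: 6.7% EtOH/60% CD/33.3% PEG 400 or Transcutol P, depending on compound; amorphous solid used for iv. Plasma levels by LC-MS/MS after protein precipitation.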
# [8] = Plasma clearance in Beagle dog at 0.5 mg/kg, iv; format: ADME, organism-based, Canis lupus familiaris; design: dose 0.5 mg/kg, route intravenous; summary of the method: as §3
# [9] = Half life in Beagle dog at 0.5 mg/kg, iv; format: ADME, organism-based, Canis lupus familiaris; design: dose 0.5 mg/kg, route intravenous; conditions: in vivo; summary of the method: as §3
# Rattus norvegicus [10] = test: Anorectic activity assessed in a fasting-induced re-feeding model in Sprague-Dawley rat at 3 mg/kg, po relative to control; format: functional; summary of the method: as §1
# [11] = Half life in Sprague-Dawley rat at 1 mg/kg, iv; format: ADME, organism-based; design: dose 1 mg/kg, route intravenous; conditions: in vivo; summary of the method: as §2
# [12] = Volume of distribution in Sprague-Dawley rat at 1 mg/kg, iv; format: ADME, organism-based; design: dose 1 mg/kg, route intravenous; conditions: in vivo, read-out: Vdss; summary of the method: as §2
# Rattus norvegicus [13] = test: Anorectic activity assessed in a fasting-induced re-feeding model in Sprague-Dawley rat at 0.3 mg/kg, po relative to control; format: functional; summary of the method: as §1
# Chain of Cannabinoid receptor 2 (P34972 whole entry): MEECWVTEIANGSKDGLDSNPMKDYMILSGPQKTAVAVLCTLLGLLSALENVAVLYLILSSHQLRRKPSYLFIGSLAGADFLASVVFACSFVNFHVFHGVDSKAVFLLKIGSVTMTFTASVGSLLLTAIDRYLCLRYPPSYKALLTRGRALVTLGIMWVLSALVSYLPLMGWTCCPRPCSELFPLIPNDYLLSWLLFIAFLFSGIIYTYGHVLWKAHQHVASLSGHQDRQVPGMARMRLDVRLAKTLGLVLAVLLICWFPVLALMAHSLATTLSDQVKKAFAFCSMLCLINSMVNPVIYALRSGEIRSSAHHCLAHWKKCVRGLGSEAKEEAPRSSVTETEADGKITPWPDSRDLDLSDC
pKi (Cannabinoid receptor 2),pKi (Cannabinoid receptor 1 [1]),pKi (Cannabinoid receptor 1 [2]),SMILES,other results
< 5.00,7.42,,O=c1c2nn(-c3ccc(Cl)cc3)c(-c3ccccc3Cl)c2ncn1C1CCCCC1,
,7.68,,CC(C)n1cnc2c(-c3ccc(Cl)cc3)n(-c3ccccc3Cl)nc2c1=O,
< 5.00,,,CC(F)(F)Cn1cnc2c(-c3ccc(Cl)cc3)n(-c3ccccc3Cl)nc2c1=O,
< 5.00,9.00,9.00,O=c1c2nc(-c3ccccc3Cl)n(-c3ccc(Cl)cc3)c2ncn1CC(F)(F)F,
< 5.00,7.55,,O=c1c2nn(-c3ccc(Cl)cc3)c(-c3ccccc3Cl)c2ncn1CC(F)(F)F,
< 5.00,,,O=c1c2nn(-c3ccccc3Cl)c(-c3ccc(Cl)cc3)c2ncn1CC(F)F,
< 5.00,8.10,8.40,O=c1c2nn(-c3ccccc3Cl)c(-c3ccc(Cl)cc3)c2cnn1CC(F)(F)F,
< 5.00,,,O=c1c2nn(-c3ccccc3Cl)c(-c3ccc(Cl)cc3)c2ncn1CCF,
,7.59,,CCC(CC)n1cnc2c(-c3ccc(Cl)cc3)n(-c3ccccc3Cl)nc2c1=O,
< 5.00,,,O=c1c2nn(-c3ccccc3Cl)c(-c3ccc(Cl)cc3)c2ncn1CCC(F)(F)F,
< 5.00,,,O=c1c2nn(-c3ccccc3Cl)c(-c3ccc(Cl)cc3)c2ncn1Cc1ccccc1,
< 5.00,9.00,8.52,CCc1nc2c(-c3ccc(Cl)cc3)n(-c3ccccc3Cl)nc2c(=O)n1CC(F)(F)F,
< 5.00,7.70,,O=c1c2nn(-c3ccccc3Cl)c(-c3ccc(Cl)cc3)c2ncn1C1CCCCC1,
< 5.00,8.22,7.89,CC(C)c1nc2c(-c3ccc(Cl)cc3)n(-c3ccccc3Cl)nc2c(=O)n1CC(F)(F)F,
< 5.00,,,CCn1cnc2c(-c3ccc(Cl)cc3)n(-c3ccccc3Cl)nc2c1=O,
< 5.00,7.92,7.70,O=c1c2nn(-c3ccccc3Cl)c(-c3ccc(Cl)cc3)c2ncn1N1CCCCC1,
< 5.00,,,CCCn1cnc2c(-c3ccc(Cl)cc3)n(-c3ccccc3Cl)nc2c1=O,

SMILES,pKi (Cannabinoid receptor 2),pKi (Cannabinoid receptor 1 [1]),pKi (Cannabinoid receptor 1 [2]),other results
Cc1nc2c(-c3ccc(Cl)cc3)n(-c3ccccc3Cl)nc2c(=O)n1CC(F)(F)F,< 5.00,,,Activity (Mus musculus): Active; Activity (Rattus norvegicus [3]): -59%; clearance [4]: 32 mL/min/kg; bioavailability [5]: 7%; Activity (Rattus norvegicus [6]): -35%; Vd [7]: 17 L/kg; clearance [8]: 10 mL/min/kg; half-life [9]: 39 h; Activity (Rattus norvegicus [10]): -42%; half-life [11]: 4.7 h; Vd [12]: 7.7 L/kg
O=c1c2nn(-c3ccccc3Cl)c(-c3ccc(Cl)cc3)c2ccn1CC(F)(F)F,< 5.00,9.00,9.00,
O=c1c2nn(-c3ccccc3Cl)c(-c3ccc(Cl)cc3)c2ncn1CC(F)(F)F,< 5.00,,,Activity (Mus musculus): Active; clearance [4]: 45 mL/min/kg; bioavailability [5]: 62%; Activity (Rattus norvegicus [6]): -32%; Activity (Rattus norvegicus [13]): -23%; Vd [7]: 10 L/kg; clearance [8]: 0.54 mL/min/kg; half-life [9]: 223 h; Activity (Rattus norvegicus [10]): -78%; half-life [11]: 2.6 h; Vd [12]: 9.2 L/kg
